The source made the active and inactive calls. The rule behind the calls is not given here.

One assay is filed under the species Rattus norvegicus. As to the kind of experiment: Activity at rat liver nucleoside kinase assessed as phosphorylation using [gamma-32P]-ATP after 10 to 20 mins. The method, boiled down: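 Rat liver nucleoside kinase was the 55–90% (NH4)2SO4 fraction of the 144000g supernatant, dialyzed. The medium was 50 mM Tris-HCl pH 8.0, 5 μM MgCl2 (so in the source), 25 mM KCl, 1 mM [γ-32P]ATP, and pyruvate kinase with 2 mM phosphoenolpyruvate. Incubation was 10 or 20 min at 37 °C, stopped by 1 min at 100 °C. Liberated Pi was precipitated with added 0.1 mM K2HPO4.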
`CO[C@@H]1[C@H](O)[C@@H](CO)O[C@H]1n1cnc(C(N)=O)n1`: the result was inactive.
Take `NC(=O)c1ncn([C@@H]2O[C@H](CO)[C@@H](O)[C@H]2O)n1`: the outcome was Active.
As to `O=C(O)c1ncn([C@@H]2O[C@H](CO)[C@@H](O)[C@H]2O)n1`, the outcome was inactive.
On the same count and under the same terms, then `CO[C@H]1[C@@H](O)[C@H](n2cnc(C(N)=O)n2)O[C@@H]1CO`, with “inactive”; and `OC[C@H]1O[C@@H](n2cncn2)[C@H](O)[C@@H]1O`, with “inactive”.
The same measure, in the same setting: then `Nc1ncnc2c1ncn2[C@@H]1O[C@H](CO)[C@@H](O)[C@H]1O`, with “Active”.

Biological target in the next assay: not listed separately
As to the kind of experiment: Inhibition of rat spleen IMP dehydrogenase using NAD and IMP up to 1 hr. The format is tissue-based. In outline: (§1)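 Rat spleen IMP dehydrogenase was the 30–40% (NH4)2SO4 fraction, dialyzed, at 0.66 mg protein/mL. Buffer was 0.1 M phosphate pH 7.7 with 1 mM EDTA, 0.5 mM 2-mercaptoethanol and 0.2 mM each NAD and IMP, started with IMP. A340 change against a no-IMP blank was followed at 37 °C for up to 1 h. Activity was expressed relative to the no-inhibitor rate.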
For orientation: IC50 means the concentration at which inhibition is half-maximal. Low values mean greater potency in that assay, high ones weaker potency in that assay. Consider `O=C(O)c1ncn([C@@H]2O[C@H](COP(=O)(O)O)[C@@H](O)[C@H]2O)n1`, for which the IC50 came to 70 µM.
Still for that read-out and setting: under `NC(=O)c1ncn([C@@H]2O[C@H](COP(=O)(O)O)[C@@H](O)[C@H]2O)n1` [RIBAVIRIN MONOPHOSPHATE] stands 2 µM.

The species entered for a further assay is Rattus norvegicus. Nature of the assay: Inhibition of rat spleen IMP dehydrogenase using NAD and IMP at 200 uM up to 1 hr. The format is tissue-based. In outline: as §1
Consider `CO[C@@H]1[C@H](O)[C@@H](COP(=O)(O)O)O[C@H]1n1cnc(C(N)=O)n1`, for which the inhibition entry was “inactive”.
Still for that read-out and setting: then `CO[C@H]1[C@@H](O)[C@H](n2cnc(C(N)=O)n2)O[C@@H]1COP(=O)(O)O`, with “inactive”; and `O=P(O)(O)OC[C@H]1O[C@@H](n2cncn2)[C@H](O)[C@@H]1O`, with “inactive”.

The record behind these values is ChEMBL document CHEMBL3227955, “Studies on the mechanism of antiviral action of 1-(beta-D-ribofuranosyl)-1,2,4-triazole-3-carboxamide (ribavirin)” (J Med Chem, 1979).
